Test results published in ChEMBL document CHEMBL1124369, “Pyrido[3,4-e]-1,2,4-triazines and related heterocycles as potential antifungal agents” (1989).
Converted amounts (≈) assume the structure as drawn. Values belong to the compound of their own block, whether it stands above or below them.

Assays:
Diutina rugosa = assay: Antifungal activity against Candida rugosa; assay type: functional
Method in brief: (§1)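 Agar dilution MIC. Twofold serial drug dilutions in yeast nitrogen base medium with 1% dextrose, 0.15% asparagine and 1.5% agar. Agar surfaces inoculated using a Steers multiple inocula replicator, then incubated at 35 °C for 24-48 h. MIC was recorded as the lowest concentration inhibiting visible growth. Amphotericin B, miconazole and nystatin served as controls.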

Trichophyton rubrum [1] = assay: Antifungal activity against Trichophyton rubrum; Range is 4-16; assay type: functional; method in brief: as §1
Aspergillus niger [2] = assay: Antifungal activity against Aspergillus niger; Range is 32-64; assay type: functional; method in brief: as §1
Candida parapsilosis = assay: Antifungal activity against Candida parapsilosis; assay type: functional; conditions: Lodderomyces parapsilosis; method in brief: as §1
Candida albicans [3] = assay: Antifungal activity against Candida albicans; Range is 16-64; assay type: functional; method in brief: as §1
Candida tropicalis [4] = assay: Antifungal activity against Candida tropicalis; Range is 32-64; assay type: functional; method in brief: as §1
Candida albicans [5] = assay: Antifungal activity against Candida stellatoidea; assay type: functional; method in brief: as §1
Trichophyton benhamiae [6] = assay: Antifungal activity against Trichophyton mentagrophytes; assay type: functional, trychophyton mentagrophytes; method in brief: as §1
Mucor fragilis = assay: Antifungal activity against Mucor fragilis; assay type: functional; method in brief: as §1
Kluyveromyces marxianus [7] = assay: Antifungal activity against Candida pseudotropicalis; assay type: functional; method in brief: as §1
Kluyveromyces marxianus [8] = assay: Antifungal activity against Candida pseudotropicalis; Range is 1-32; assay type: functional; method in brief: as §1
Trichophyton benhamiae [9] = assay: Antifungal activity against Trichophyton mentagrophytes; Range is 16-32; assay type: functional, trychophyton mentagrophytes
Candida albicans [10] = assay: Antifungal activity against Candida albicans; assay type: functional; method in brief: as §1
Trichophyton rubrum [11] = assay: Antifungal activity against Trichophyton rubrum; assay type: functional; method in brief: as §1
Aspergillus niger [12] = assay: Antifungal activity against Aspergillus niger; assay type: functional; method in brief: as §1
Candida albicans [13] = assay: Antifungal activity against Candida albicans; Range is 8-16; assay type: functional; method in brief: as §1
Kluyveromyces marxianus [14] = assay: Antifungal activity against Candida pseudotropicalis; Range is 0.25-4; assay type: functional; method in brief: as §1
Candida tropicalis [15] = assay: Antifungal activity against Candida tropicalis; Range is 8-16; assay type: functional; method in brief: as §1
Candida tropicalis [16] = assay: Antifungal activity against Candida tropicalis; assay type: functional; method in brief: as §1
Trichophyton benhamiae [17] = assay: Antifungal activity against Trichophyton mentagrophytes; Range is 32-64; assay type: functional, trychophyton mentagrophytes; method in brief: as §1
Trichophyton rubrum [18] = assay: Antifungal activity against Trichophyton rubrum; Range is 16-32; assay type: functional; method in brief: as §1
Candida albicans [19] = assay: Antifungal activity against Candida albicans; Range is 16-32; assay type: functional; method in brief: as §1
Candida tropicalis [20] = assay: Antifungal activity against Candida tropicalis; Range is 16-32; assay type: functional; method in brief: as §1
Trichophyton benhamiae [21] = assay: Antifungal activity against Trichophyton mentagrophytes; Range is 8-32; assay type: functional, trychophyton mentagrophytes; method in brief: as §1
Candida tropicalis [22] = assay: Antifungal activity against Candida tropicalis; Range is 4-16; assay type: functional; method in brief: as §1
Aspergillus niger [23] = assay: Antifungal activity against Aspergillus niger; Range is 16-32; assay type: functional; method in brief: as §1
Trichophyton rubrum [24] = assay: Antifungal activity against Trichophyton rubrum; Range is 1-2; assay type: functional; method in brief: as §1
Kluyveromyces marxianus [25] = assay: Antifungal activity against Candida pseudotropicalis; Range is 32-64; assay type: functional; method in brief: as §1
Trichophyton rubrum [26] = assay: Antifungal activity against Trichophyton rubrum; Range is 2-4; assay type: functional; method in brief: as §1
Trichophyton rubrum [27] = assay: Antifungal activity against Trichophyton rubrum; Range is 4-8; assay type: functional; method in brief: as §1
Aspergillus niger [28] = assay: Antifungal activity against Aspergillus niger; Range is 8-16; assay type: functional; method in brief: as §1
Kluyveromyces marxianus [29] = assay: Antifungal activity against Candida pseudotropicalis; Range is 64-128; assay type: functional; method in brief: as §1
Trichophyton rubrum [30] = assay: Antifungal activity against Trichophyton rubrum; Range is 32-64; assay type: functional; method in brief: as §1
Candida albicans [31] = assay: microbe, parasite or virus in culture
Candida tropicalis [32] = assay: Antifungal activity against Candida tropicalis; Range is 0.25-0.5; assay type: functional
Aspergillus niger [33] = assay: Antifungal activity against Aspergillus niger; Range is 16-128; assay type: functional; method in brief: as §1
Kluyveromyces marxianus [34] = assay: Antifungal activity against Candida pseudotropicalis; Range is 2-4; assay type: functional; method in brief: as §1
Aspergillus niger [35] = assay: Antifungal activity against Aspergillus niger; Range is 64-128; assay type: functional; method in brief: as §1

MIC (Diutina rugosa): 8 µg/mL (≈ 19.2 µM)
MIC (Candida albicans [13]): 8 µg/mL (≈ 19.2 µM)
MIC (Kluyveromyces marxianus [14]): 0.25 µg/mL (≈ 0.601 µM)
MIC (Candida parapsilosis): 16 µg/mL (≈ 38.4 µM)
MIC (Candida tropicalis [15]): 8 µg/mL (≈ 19.2 µM)
MIC (Trichophyton rubrum [11]): 1 µg/mL (≈ 2.4 µM)
MIC (Candida albicans [5]): 8 µg/mL (≈ 19.2 µM)
MIC (Trichophyton benhamiae [6]): 2 µg/mL (≈ 4.81 µM)
MIC (Mucor fragilis): 8 µg/mL (≈ 19.2 µM)
MIC (Aspergillus niger [12]): 8 µg/mL (≈ 19.2 µM)
Structure (SMILES): Clc1ccc(COC(Cn2ccnc2)c2ccc(Cl)cc2Cl)c(Cl)c1 (stereo not given) [MICONAZOLE]

MIC (Candida tropicalis [16]): 64 µg/mL (≈ 340 µM)
MIC (Trichophyton benhamiae [17]): 32 µg/mL (≈ 170 µM)
MIC (Candida parapsilosis): 64 µg/mL (≈ 340 µM)
MIC (Candida albicans [10]): 64 µg/mL (≈ 340 µM)
MIC (Trichophyton rubrum [18]): 16 µg/mL (≈ 85 µM)
MIC (Aspergillus niger [12]): 64 µg/mL (≈ 340 µM)
MIC (Kluyveromyces marxianus [7]): 64 µg/mL (≈ 340 µM)
Structure (SMILES): CC(C)(C)c1nnc2ccncc2n1

MIC (Candida albicans [19]): 16 µg/mL (≈ 109 µM)
MIC (Candida tropicalis [20]): 16 µg/mL (≈ 109 µM)
MIC (Candida parapsilosis): 64 µg/mL (≈ 438 µM)
MIC (Trichophyton benhamiae [21]): 8 µg/mL (≈ 54.7 µM)
MIC (Trichophyton rubrum [11]): 4 µg/mL (≈ 27.4 µM)
MIC (Aspergillus niger [12]): 32 µg/mL (≈ 219 µM)
MIC (Kluyveromyces marxianus [7]): 8 µg/mL (≈ 54.7 µM)
Structure (SMILES): Cc1nccc2nncnc12

MIC (Diutina rugosa): 16 µg/mL (≈ 76.5 µM)
MIC (Candida tropicalis [22]): 4 µg/mL (≈ 19.1 µM)
MIC (Candida albicans [13]): 8 µg/mL (≈ 38.2 µM)
MIC (Candida parapsilosis): 16 µg/mL (≈ 76.5 µM)
MIC (Aspergillus niger [23]): 16 µg/mL (≈ 76.5 µM)
MIC (Trichophyton rubrum [24]): 1 µg/mL (≈ 4.78 µM)
MIC (Candida albicans [5]): 32 µg/mL (≈ 153 µM)
MIC (Trichophyton benhamiae [6]): 4 µg/mL (≈ 19.1 µM)
MIC (Mucor fragilis): > 128 µg/mL
MIC (Kluyveromyces marxianus [7]): 4 µg/mL (≈ 19.1 µM)
Structure (SMILES): c1cncc(-c2nnc3ccncc3n2)c1

MIC (Diutina rugosa): 128 µg/mL (≈ 566 µM)
MIC (Candida tropicalis [16]): 128 µg/mL (≈ 566 µM)
MIC (Candida albicans [10]): 128 µg/mL (≈ 566 µM)
MIC (Aspergillus niger [33]): 16 µg/mL (≈ 70.7 µM)
MIC (Trichophyton rubrum [11]): > 128 µg/mL
MIC (Candida albicans [5]): 128 µg/mL (≈ 566 µM)
MIC (Trichophyton benhamiae [6]): 32 µg/mL (≈ 141 µM)
MIC (Kluyveromyces marxianus [7]): 128 µg/mL (≈ 566 µM)
Structure (SMILES): Fc1ccc(-c2nnc3ncccc3n2)cc1

Further lines, the compound ahead of its results:

Structure (SMILES): c1cc2nnc(C3CCCCC3)nc2cn1
MIC (Diutina rugosa): 32 µg/mL (≈ 149 µM)
MIC (Trichophyton rubrum [1]): 4 µg/mL (≈ 18.7 µM)
MIC (Aspergillus niger [2]): 32 µg/mL (≈ 149 µM)
MIC (Candida parapsilosis): 64 µg/mL (≈ 299 µM)
MIC (Candida albicans [3]): 16 µg/mL (≈ 74.7 µM)
MIC (Candida tropicalis [4]): 32 µg/mL (≈ 149 µM)
MIC (Candida albicans [5]): 32 µg/mL (≈ 149 µM)
MIC (Trichophyton benhamiae [6]): 16 µg/mL (≈ 74.7 µM)
MIC (Mucor fragilis): 64 µg/mL (≈ 299 µM)
MIC (Kluyveromyces marxianus [7]): 32 µg/mL (≈ 149 µM)

Structure (SMILES): CCC1(Cc2ccccc2)N=Nc2ccncc2N1 (stereo not given)
MIC (Kluyveromyces marxianus [8]): 1 µg/mL (≈ 3.96 µM)
MIC (Trichophyton benhamiae [9]): 16 µg/mL (≈ 63.4 µM)
MIC (Candida parapsilosis): 128 µg/mL (≈ 507 µM)
MIC (Candida albicans [10]): 128 µg/mL (≈ 507 µM)
MIC (Candida tropicalis [4]): 32 µg/mL (≈ 127 µM)
MIC (Trichophyton rubrum [11]): 32 µg/mL (≈ 127 µM)
MIC (Aspergillus niger [12]): 128 µg/mL (≈ 507 µM)

Structure (SMILES): c1ccc(-c2nnc3ccncc3n2)nc1
MIC (Kluyveromyces marxianus [25]): 32 µg/mL (≈ 153 µM)
MIC (Diutina rugosa): 64 µg/mL (≈ 306 µM)
MIC (Candida tropicalis [16]): 64 µg/mL (≈ 306 µM)
MIC (Trichophyton rubrum [26]): 2 µg/mL (≈ 9.56 µM)
MIC (Candida parapsilosis): 64 µg/mL (≈ 306 µM)
MIC (Candida albicans [10]): 64 µg/mL (≈ 306 µM)
MIC (Candida albicans [5]): 16 µg/mL (≈ 76.5 µM)
MIC (Trichophyton benhamiae [6]): 32 µg/mL (≈ 153 µM)
MIC (Mucor fragilis): 64 µg/mL (≈ 306 µM)
MIC (Aspergillus niger [12]): 32 µg/mL (≈ 153 µM)

Structure (SMILES): c1ccc2c(c1)ncc1ncnnc12 [STRINOLINE]
MIC (Candida tropicalis [16]): 16 µg/mL (≈ 87.8 µM)
MIC (Candida albicans [13]): 8 µg/mL (≈ 43.9 µM)
MIC (Candida parapsilosis): 16 µg/mL (≈ 87.8 µM)
MIC (Trichophyton rubrum [27]): 4 µg/mL (≈ 22 µM)
MIC (Aspergillus niger [28]): 8 µg/mL (≈ 43.9 µM)
MIC (Trichophyton benhamiae [6]): 4 µg/mL (≈ 22 µM)
MIC (Kluyveromyces marxianus [7]): 8 µg/mL (≈ 43.9 µM)

Structure (SMILES): Cc1nnc2c(N)c(C)nc(C)c2n1
MIC (Candida tropicalis [16]): 128 µg/mL (≈ 676 µM)
MIC (Kluyveromyces marxianus [29]): 64 µg/mL (≈ 338 µM)
MIC (Trichophyton rubrum [30]): 32 µg/mL (≈ 169 µM)
MIC (Trichophyton benhamiae [17]): 32 µg/mL (≈ 169 µM)
MIC (Candida parapsilosis): 128 µg/mL (≈ 676 µM)
MIC (Candida albicans [10]): 128 µg/mL (≈ 676 µM)
MIC (Aspergillus niger [12]): 128 µg/mL (≈ 676 µM)

Structure (SMILES): C[C@@H]1[C@H](O)[C@@H](C)/C=C/C=C/C=C/C=C/C=C/C=C/C=C/[C@H](O[C@@H]2O[C@H](C)[C@@H](O)[C@H](N)[C@@H]2O)C[C@@H]2O[C@](O)(C[C@@H](O)C[C@@H](O)[C@H](O)CC[C@@H](O)C[C@@H](O)CC(=O)O[C@H]1C)C[C@H](O)[C@H]2C(=O)O [AMPHOTERICIN B]
MIC (Diutina rugosa): > 128 µg/mL
MIC (Candida albicans [31]): 0.25 µg/mL (≈ 0.271 µM)
MIC (Candida parapsilosis): 0.5 µg/mL (≈ 0.541 µM)
MIC (Trichophyton rubrum [11]): 0.5 µg/mL (≈ 0.541 µM)
MIC (Candida albicans [5]): > 128 µg/mL
MIC (Trichophyton benhamiae [6]): 1 µg/mL (≈ 1.08 µM)
MIC (Mucor fragilis): 0.25 µg/mL (≈ 0.271 µM)
MIC (Candida tropicalis [32]): 0.25 µg/mL (≈ 0.271 µM)
MIC (Aspergillus niger [12]): 0.5 µg/mL (≈ 0.541 µM)
MIC (Kluyveromyces marxianus [7]): 0.5 µg/mL (≈ 0.541 µM)

Structure (SMILES): c1ccc2c(c1)ncc1nc(-c3ccncc3)nnc12
MIC (Candida tropicalis [16]): 128 µg/mL (≈ 494 µM)
MIC (Kluyveromyces marxianus [34]): 2 µg/mL (≈ 7.71 µM)
MIC (Candida parapsilosis): 128 µg/mL (≈ 494 µM)
MIC (Candida albicans [10]): 128 µg/mL (≈ 494 µM)
MIC (Trichophyton rubrum [11]): 64 µg/mL (≈ 247 µM)
MIC (Aspergillus niger [35]): 64 µg/mL (≈ 247 µM)
MIC (Trichophyton benhamiae [6]): 64 µg/mL (≈ 247 µM)
